Reference: ChEMBL document CHEMBL1140944, “A new class of vitamin D analogues that induce structural rearrangement of the ligand-binding pocket of the receptor” (J Med Chem, 2009)
Residue numbers refer to the chain shown, from its start. pEC50: −log10 of the molar value. Calls of active or inactive are those of the source. The rule behind the calls is not given here.

Tests used:
[1] = biological target: T1, Vitamin D3 receptor (Homo sapiens) (UniProt P11473); experiment: Agonist activity at full length human VDR expressed in african green monkey Cos7 cells overexpressing mouse osteopontin vitamin D-responsive element assessed as transcriptional activation after 16 hrs by dual luciferase reporter gene assay; assay type: functional, cell-based; settings: COS-7
T1 sequence (whole entry): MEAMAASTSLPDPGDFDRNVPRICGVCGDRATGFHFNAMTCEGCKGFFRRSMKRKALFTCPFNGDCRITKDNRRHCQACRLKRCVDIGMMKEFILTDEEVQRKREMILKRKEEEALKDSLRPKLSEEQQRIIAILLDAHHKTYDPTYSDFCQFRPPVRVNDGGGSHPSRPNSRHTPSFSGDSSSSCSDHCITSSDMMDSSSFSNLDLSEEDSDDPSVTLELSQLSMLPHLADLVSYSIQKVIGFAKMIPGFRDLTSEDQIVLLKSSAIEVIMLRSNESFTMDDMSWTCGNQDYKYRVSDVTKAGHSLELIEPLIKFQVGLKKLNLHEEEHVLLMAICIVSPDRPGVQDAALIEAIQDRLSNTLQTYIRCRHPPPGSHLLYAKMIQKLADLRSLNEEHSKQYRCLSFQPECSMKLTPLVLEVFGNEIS
In short: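 COS-7 cells in DMEM with 5% FBS were lipofected with full-length pCMX-hVDR, the SPPx3-TK-Luc osteopontin VDRE reporter and pRL-CMV. After 8 h, ligand or ethanol vehicle was added for 16 h. Dual luciferase read-out was normalized to the internal control. Activity at 10^-8 M 1,25-(OH)₂D₃ was set as 1; triplicate.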

HEK293 [2] = experiment: Induction of CYP24A1 mRNA expression in HEK293 cells at 10^-6 M after 24 hrs by quantitative real time PCR; assay type: functional, cell-based; settings: Homo sapiens
In short: (§1)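 HEK293 cells were treated for 24 h with 10^-6 M compound, without (12) or with (15) 10^-8 M 1,25-(OH)₂D₃. CYP24A1 mRNA was measured by quantitative real-time RT-PCR and normalized to actin mRNA; mean ± SD of triplicates.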

HL-60 [3] = experiment: Induction of cell differentiation in human HL60 cells after 4 days by NBT reduction assay; assay type: functional, cell-based
In short: (§2)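 HL-60 promyelocytic leukemia cells were plated at 2 × 10⁵ cells/plate in Eagle's modified medium. Compound was added at 10^-6, 10^-7 or 10^-8 M for 4 days. Differentiation was scored by nitro blue tetrazolium reduction.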

[4] = biological target: T1, Vitamin D3 receptor (Homo sapiens); experiment: Agonist activity at human VDR expressed in african green monkey COS7 cells overexpressing GAL4 response element assessed as SRC1 peptide recruitment by mammalian two hybrid assay; assay type: functional, cell-based; settings: COS-7
[5] = biological target: T1, Vitamin D3 receptor (Homo sapiens); experiment: Agonist activity at human VDR expressed in african green monkey COS7 cells overexpressing GAL4 response element assessed as RXRalpha recruitment by mammalian two hybrid assay; assay type: functional, cell-based; settings: COS-7
Vitamin D3 receptor = biological target: T2, Vitamin D3 receptor (Bos taurus, UniProt Q28037); experiment: Displacement of [3H]1,25-(OH)2D3 from bovine thymus vitamin D receptor
T2 sequence (Q28037 whole entry): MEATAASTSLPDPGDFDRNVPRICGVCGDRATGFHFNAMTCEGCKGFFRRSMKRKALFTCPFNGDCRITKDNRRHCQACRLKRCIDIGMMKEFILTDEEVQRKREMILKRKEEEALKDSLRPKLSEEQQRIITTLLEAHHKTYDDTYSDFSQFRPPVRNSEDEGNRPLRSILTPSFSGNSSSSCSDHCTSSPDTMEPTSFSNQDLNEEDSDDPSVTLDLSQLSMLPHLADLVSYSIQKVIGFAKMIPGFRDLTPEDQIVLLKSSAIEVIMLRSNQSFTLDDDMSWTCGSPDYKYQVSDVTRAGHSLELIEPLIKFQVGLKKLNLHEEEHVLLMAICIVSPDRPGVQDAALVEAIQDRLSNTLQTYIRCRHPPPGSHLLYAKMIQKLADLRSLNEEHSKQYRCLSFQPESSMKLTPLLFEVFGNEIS
In short: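 Bovine thymus VDR was dissolved in 0.05 M phosphate buffer, pH 7.4, with 0.3 M KCl and 5 mM DTT. Free ligand was removed with dextran-coated charcoal (20 min, 4 °C) and supernatant radioactivity counted. Nonspecific binding was subtracted; EC₅₀ came from dose-response curves; duplicate.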

[6] = biological target: T1, Vitamin D3 receptor (Homo sapiens); experiment: Antagonist activity at full length human VDR expressed in african green monkey Cos7 cells overexpressing mouse osteopontin vitamin D-responsive element assessed as inhibition of 1,25-(OH)2D3-induced transcriptional activation after 16 hrs by dual luciferase reporter gene assay; assay type: functional, cell-based; settings: COS-7
In short: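 Cos7 cells were transfected with full-length hVDR, the SPPx3-TK-Luc osteopontin VDRE reporter and pRL-CMV. Test ligands were given together with 10^-9 M 1,25-(OH)₂D₃ for 16 h. Dual luciferase signal was normalized to the sea pansy control, with activity at 10^-8 M 1,25-(OH)₂D₃ set as 1; triplicate.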

HEK293 [7] = experiment: Inhibition of 1,25-(OH)2D3-induced CYP24A1 mRNA expression in HEK293 cells at 10^-6 M after 24 hrs by quantitative real time PCR; assay type: functional, cell-based; settings: Homo sapiens; in short: as §1
HEK293 [8] = experiment: Inhibition of 1,25-(OH)2D3-induced CYP24A1 mRNA expression in HEK293 cells after 24 hrs by real time PCR; assay type: functional, cell-based; settings: Homo sapiens
In short: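 HEK293 cells were exposed to the indicated compound concentrations for 24 h. CYP24A1 mRNA was quantified by real-time RT-PCR against actin; triplicate.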

HL-60 [9] = experiment: Inhibition of 1,25-(OH)2D3-induced cell differentiation in human HL60 cells after 4 days by NBT reduction assay; assay type: functional, cell-based; in short: as §2
HL-60 [10] = experiment: Inhibition of 1,25-(OH)2D3-induced cell differentiation in human HL60 cells assessed as morphological changes at 10^-6 M by Wright-Geimsa staining; assay type: functional, cell-based
In short: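 HL-60 cells were stained with Wright-Giemsa and their morphology examined by light microscopy.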

[11] = biological target: T1, Vitamin D3 receptor (Homo sapiens); experiment: Antagonist activity at human VDR expressed in african green monkey COS7 cells overexpressing GAL4 response element assessed as RXRalpha recruitment by mammalian two hybrid assay; assay type: functional, cell-based; settings: COS-7
[12] = biological target: T1, Vitamin D3 receptor (Homo sapiens); experiment: Agonist activity at full length human VDR expressed in HEK293 cells overexpressing mouse osteopontin vitamin D-responsive element assessed as transcriptional activation after 16 hrs by dual luciferase reporter gene assay; assay type: functional, cell-based
[13] = biological target: T1, Vitamin D3 receptor (Homo sapiens); experiment: Antagonist activity at full length human VDR expressed in HEK293 cells overexpressing mouse osteopontin vitamin D-responsive element assessed as inhibition of 1,25-(OH)2D3-induced transcriptional activation after 16 hrs by dual luciferase reporter gene assay; assay type: functional, cell-based
[14] = biological target: T1, Vitamin D3 receptor (Homo sapiens); experiment: Antagonist activity at human VDR expressed in african green monkey COS7 cells overexpressing GAL4 response element assessed as SRC1 peptide recruitment by mammalian two hybrid assay; assay type: functional, cell-based; settings: COS-7
HL-60 [15] = experiment: Inhibition of 1,25-(OH)2D3-induced differentiation in human HL60 cells after 4 days by NBT reduction assay
[16] = system: T3, Vitamin D3 receptor (Homo sapiens), P11473 [H397A]; experiment: Agonist activity at full length human VDR H397A mutant expressed in african green monkey COS7 cells overexpressing mouse osteopontin vitamin D-responsive element assessed as transcriptional activation at 10^-6 M after 16 hrs by dual luciferase reporter gene assay; assay type: functional, cell-based; settings: COS-7
T3 sequence (whole entry): T1 sequence (whole entry) with H397A
In short: (§3)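 COS-7 cells in DMEM with 5% FBS, seeded at 2 × 10⁴ per well. After 24 h they were lipofected with the mutant hVDR plasmid (pCMX-hVDR), the SPPx3-TK-Luc reporter (three mouse osteopontin VDREs) and the pRL-CMV control. After 8 h, ligand was added at 10^-6 M, or ethanol vehicle, for 16 h. Firefly luciferase was normalized to the internal control; triplicate.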

[17] = system: T4, Vitamin D3 receptor (Homo sapiens), P11473 [H305A]; experiment: Agonist activity at full length human VDR H305A mutant expressed in african green monkey COS7 cells overexpressing mouse osteopontin vitamin D-responsive element assessed as transcriptional activation at 10^-6 M after 16 hrs by dual luciferase reporter gene assay; assay type: functional, cell-based; settings: COS-7; in short: as §3
T4 sequence (whole entry): T1 sequence (whole entry) with H305A

| SMILES | pEC50 (Vitamin D3 receptor) | Activity [6] | Activity [12] | Activity [13] | Activity (HL-60 [3]) | Activity (HEK293 [7]) | other results |
| --- | --- | --- | --- | --- | --- | --- | --- |
| C=C1/C(=C\C=C2/CCC[C@]3(C)[C@@H]([C@@H](C)[C@H](CCO)CCCC)CC[C@@H]23)C[C@@H](O)C[C@@H]1O | 8.70 | – | – | – | Active | – | Activity [1]: Active; Activity (HEK293 [2]): Active; Activity [4]: Active; Activity [5]: Active |
| C=C1/C(=C\C=C2/CCC[C@]3(C)[C@@H]([C@H](C)[C@H](CCO)CCCC)CC[C@@H]23)C[C@@H](O)C[C@@H]1O | 8.92 | Dose-dependent effect | Dose-dependent effect | Dose-dependent effect | inactive | Active | Activity (HEK293 [8]): Dose-dependent effect; Activity (HL-60 [9]): Active; Activity (HL-60 [10]): Active; Activity [11]: Active; Activity [14]: Active; Activity (HL-60 [15]): Active |
| C=C1/C(=C\C=C2/CCC[C@]3(C)[C@@H]([C@@H](C)[C@@H](CCO)CCCC)CC[C@@H]23)C[C@@H](O)C[C@@H]1O | 7.70 | Dose-dependent effect | Dose-dependent effect | Dose-dependent effect | inactive | Active | Activity [16]: Active |
| C=C1/C(=C\C=C2/CCC[C@]3(C)[C@@H]([C@H](C)[C@@H](CCO)CCCC)CC[C@@H]23)C[C@@H](O)C[C@@H]1O | 7.96 | – | – | – | inactive | – | – |
| C=C1/C(=C\C=C2/CCC[C@]3(C)[C@@H]([C@H](C)CCCC(C)(C)O)CC[C@@H]23)C[C@@H](O)C[C@@H]1O | – | – | – | – | Active | – | Activity (HL-60 [10]): Active |

Now from value to molecule, other results behind:

| pEC50 (Vitamin D3 receptor) | Activity [6] | Activity [12] | Activity [13] | SMILES | Activity (HL-60 [3]) | Activity (HEK293 [7]) | other results |
| --- | --- | --- | --- | --- | --- | --- | --- |
| 8.42 | Dose-dependent effect | Dose-dependent effect | Dose-dependent effect | C=C1/C(=C\C=C2/CCC[C@]3(C)[C@@H]([C@H](C)[C@@H](CCCC)C[C@H](O)C(C)C)CC[C@@H]23)C[C@@H](O)C[C@@H]1O | inactive | Active | – |
| 7.70 | – | – | – | C=C1/C(=C\C=C2/CCC[C@]3(C)[C@@H]([C@H](C)[C@@H](CCCC)C[C@@H](O)C(C)C)CC[C@@H]23)C[C@@H](O)C[C@@H]1O | – | – | – |
| 7.80 | – | – | – | C=C1/C(=C\C=C2/CCC[C@]3(C)[C@@H]([C@H](C)[C@H](CCCC)C[C@@H](O)C(C)C)CC[C@@H]23)C[C@@H](O)C[C@@H]1O | inactive | – | – |
| 8.47 | Dose-dependent effect | Dose-dependent effect | Dose-dependent effect | C=C1/C(=C\C=C2/CCC[C@]3(C)[C@@H]([C@H](C)[C@H](CCCC)C[C@H](O)C(C)C)CC[C@@H]23)C[C@@H](O)C[C@@H]1O | inactive | Active | Activity [17]: Active |
